Test [1] has as its target T1, 5-hydroxytryptamine receptor 1B (Homo sapiens, UniProt P28222). Nature of the test: Binding affinity at cloned human 5-hydroxytryptamine 1B receptor stably expressed in CHO cells by [3H]5-HT displacement. The test is classed as cell-based.
Test [2] is described as follows: Ratio of IC50 for human 5-HT1B to human 5-HT1D receptors.
For test [3], the target named is T2, 5-hydroxytryptamine receptor 1D (Homo sapiens, UniProt P28221). In words: Binding affinity at human cloned 5-hydroxytryptamine 1D receptor stably expressed in CHO cells by [3H]5-HT displacement. The test is classed as cell-based. Summed up:
(§1)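 Membranes from thawed CHO cells with human 5-HT1B or 5-HT1D, washed in 50 mM Tris-HCl pH 7.7, preincubated 10 min at 37 °C to remove endogenous 5-HT. Buffer holds 0.1% ascorbate, 10 μM pargyline and 4 mM CaCl2. Uses 2.0 nM [3H]5-HT, 30 min at 37 °C; 10 μM 5-HT defines nonspecific binding. Filtration; IC50 by nonlinear regression; duplicates, 2–5 occasions.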

For test [4], the target named is T2, 5-hydroxytryptamine receptor 1D. In words: Agonist-induced [35S]- GTPgammaS binding in CHO cells stably transfected with 5-hydroxytryptamine 1D receptor. The test is classed as cell-based. The procedure, abridged:
(§2)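 Membranes from thawed CHO cells with human 5-HT1D, prepared in ice-cold 20 mM Hepes/EDTA at pH 7.4, spun at 40000g. Assay buffer: 100 mM NaCl, 10 mM MgCl2, 0.1% ascorbate, 10 μM pargyline. GDP 100 μM plus drug, 20 min at 30 °C, then ice 15 min. Then 100 pM [35S]GTPγS, 30 min at 30 °C, filtration. Emax is taken as % of maximal 5-HT response; duplicates, 2–5 occasions.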
(In general: GTPγS resists hydrolysis and so accumulates on activated G proteins.)

The target is the same in test [5]. Nature of the test: Maximum stimulation of [35S]GTP-gamma-S, binding in CHO cells expressing human 5-HT-1d relative to 5-HT. The class given is functional, cell-based. Summed up:
as §2

Test [6] shares this target. In words: Displacement of [3H]5-HT binding to cloned human 5-hydroxytryptamine 1D receptor stably expressed in CHO cells. The test is classed as cell-based. Summed up:
as §1

Test [7] has as its target T1, 5-hydroxytryptamine receptor 1B. Nature of the test: Displacement of [3H]5-HT binding to cloned 5-hydroxytryptamine 1B receptor stably expressed in CHO cells. The test is classed as cell-based. Summed up: as §1

What is called pIC50 is the negative decadic logarithm of the IC50, by convention in mol/L. Low readings indicate a large IC50, high ones a small IC50. A word on the pEC50: it is the EC50 on a negative log10 scale, so that one unit is a factor of ten.

Structures are written as SMILES. pEC50, pIC50: −log10 of the molar value.

T1 sequence (P28222 whole entry): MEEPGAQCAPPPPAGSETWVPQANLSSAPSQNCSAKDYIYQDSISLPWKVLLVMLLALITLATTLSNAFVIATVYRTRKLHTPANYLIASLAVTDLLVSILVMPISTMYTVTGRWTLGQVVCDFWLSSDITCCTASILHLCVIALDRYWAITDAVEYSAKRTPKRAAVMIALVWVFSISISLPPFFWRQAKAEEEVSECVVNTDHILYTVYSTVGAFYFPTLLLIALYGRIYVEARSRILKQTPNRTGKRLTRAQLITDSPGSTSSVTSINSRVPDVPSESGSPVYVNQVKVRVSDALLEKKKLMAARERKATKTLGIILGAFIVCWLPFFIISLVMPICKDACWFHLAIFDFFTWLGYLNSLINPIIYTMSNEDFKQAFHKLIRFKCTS
T2 sequence (P28221 whole entry): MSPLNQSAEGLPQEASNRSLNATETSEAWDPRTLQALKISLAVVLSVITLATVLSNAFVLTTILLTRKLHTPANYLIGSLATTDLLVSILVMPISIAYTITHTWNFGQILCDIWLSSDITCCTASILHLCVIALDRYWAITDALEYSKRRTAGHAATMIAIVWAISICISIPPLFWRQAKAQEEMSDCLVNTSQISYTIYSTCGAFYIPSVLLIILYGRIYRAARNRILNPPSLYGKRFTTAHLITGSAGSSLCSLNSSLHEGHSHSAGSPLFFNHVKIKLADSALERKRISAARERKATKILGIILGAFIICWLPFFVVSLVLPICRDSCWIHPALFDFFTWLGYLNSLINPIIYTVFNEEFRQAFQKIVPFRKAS

For `C[C@@H](NC1CCN(CCCc2c[nH]c3ccc(-n4cnnc4)cc23)CC1)[C@@H](O)c1ccccc1`, the pIC50 in test [1] was 6.68; in test [3] it was 7.92. The Selectivity in test [2] came out at 18.
The corresponding values for `CN(C1CCN(CCCc2c[nH]c3ccc(-n4cnnc4)cc23)CC1)[C@H](CO)c1ccccc1` are 7.15, 8.37 and 17.
In the case of `OC[C@@H](Cc1ccccc1)NC1CCN(CCCc2c[nH]c3ccc(-n4cnnc4)cc23)CC1`, the pEC50 in test [4] is 7.85. For the same molecule, the results for the pIC50 in test [1] and in test [3] were 7.00 and 8.08, respectively. Besides, in test [2], the Selectivity amounted to 12. Further, the Efficacy in test [5] was 74%.
Consider `C[C@H](NC1CCN(CCCc2c[nH]c3ccc(-n4cnnc4)cc23)CC1)c1ccccc1`, for which, in test [4], the pEC50 is 7.92. The figures for the pIC50 in test [1] and in test [3] were 7.02 and 9.22, respectively. Moreover, in test [2], the Selectivity came out at 160. The molecule further registered an Efficacy in test [5] of 76%.
Regarding `c1ccc2c(c1)CCC2NC1CCN(CCCc2c[nH]c3ccc(-n4cnnc4)cc23)CC1` (stereo not given), the pIC50 was 8.05 in test [6] and 6.55 in test [7]. The molecule also showed a pEC50 in test [4] of 7.60. Also, the Selectivity in test [2] is 31. The same molecule came in with an Efficacy in test [5] of 68%.
For the molecule `CC(CO)(NC1CCN(CCCc2c[nH]c3ccc(-n4cnnc4)cc23)CC1)c1ccccc1` (stereo not given), in test [4], the pEC50 is 8.47. Also, the pIC50 in test [1] was 7.01; in test [3], 8.28. Also, the Selectivity in test [2] stood at 19. In test [5], this molecule gave an Efficacy of 59%.
Turning to `O=C1N[C@@H](Cc2ccc3[nH]cc(CCCN4CCC(N[C@@H](CO)c5ccccc5)CC4)c3c2)CO1`, the pIC50 in test [6] is 8.20; in test [7], 6.34. The same molecule showed a pEC50 in test [4] of 8.22. In addition, the Selectivity in test [2] turned out to be 73. In test [5], the Efficacy was 83%.
On to `C[C@@H](NC1CCN(CCCc2c[nH]c3ccc(-n4ccnc4)cc23)CC1)c1ccccc1`, for which the figures for the negative-log IC50 (pIC50) in test [6] and in test [7] were 8.38 and 6.96, respectively. In addition, in test [4], the pEC50 is 8.21. For the same molecule, the Selectivity in test [2] turned out to be 26. The Efficacy in test [5] turned out to be 65%.
In the case of `C[C@@H](NC1CCN(CCCc2c[nH]c3ccc(-n4cnnc4)cc23)CC1)C(=O)Nc1ccccc1`, the pEC50 in test [4] was 7.82. In addition, the results for the pIC50 in test [1] and in test [3] were 7.07 and 8.12, respectively. The Selectivity in test [2] stood at 11. In test [5], this molecule came in with an Efficacy of 61%.
For the molecule `c1cc(CNC2CCN(CCCc3c[nH]c4ccc(-n5cnnc5)cc34)CC2)co1`, the pIC50 is 8.35 in test [6] and 7.11 in test [7]. In addition, the pEC50 in test [4] was 8.15. Moreover, the Selectivity in test [2] was 17. Besides, the Efficacy in test [5] came to 65%.
On to `NC(=O)OC[C@H](NC1CCN(CCCc2c[nH]c3ccc(-n4cnnc4)cc23)CC1)c1ccccc1`, for which the negative-log EC50 (pEC50) in test [4] was 8.03. Also, the figures for the pIC50 in test [1] and in test [3] were 6.92 and 8.33, respectively. In test [2], the Selectivity came out at 26. Besides, the Efficacy in test [5] came out at 73%.
On to `CC(NC1CCN(CCCc2c[nH]c3ccc(-n4cnnc4)cc23)CC1)c1ccc(F)cc1` (stereo not given), for which, in test [4], the pEC50 is 9.30. Besides, the figures for the pIC50 in test [1] and in test [3] were 6.64 and 8.72, respectively. Moreover, the Selectivity in test [2] stood at 120. This molecule displayed an Efficacy in test [5] of 99%.
With `CC(=O)Nc1ccc([C@@H](C)NC2CCN(CCCc3c[nH]c4ccc(-n5cnnc5)cc34)CC2)cc1`, the results for the pIC50 in test [1] and in test [3] were 6.46 and 7.54, respectively. In addition, the Selectivity in test [2] was 12.
As for `C[C@H](Cc1ccccc1)NC1CCN(CCCc2c[nH]c3ccc(-n4cnnc4)cc23)CC1`, the negative logarithm of the EC50 (pEC50) in test [4] was 8.17. Moreover, the pIC50 in test [1] is 6.77; in test [3] it was 8.26. For the same molecule, the Selectivity in test [2] came to 31. Besides, the Efficacy in test [5] worked out at 71%.
In the case of `O[C@@H]1Cc2ccccc2[C@H]1NC1CCN(CCCc2c[nH]c3ccc(-n4cnnc4)cc23)CC1`, the figures for the pIC50 in test [6] and in test [7] were 8.18 and 6.68, respectively. The molecule also showed a pEC50 in test [4] of 7.89. In addition, the Selectivity in test [2] came to 32. For the same molecule, the Efficacy in test [5] was found to be 75%.
Turning to `C[C@@H](NC1CCN(CCCc2c[nH]c3ccc(-n4cnnc4)cc23)CC1)[C@H](O)c1ccccc1`, in test [4], the pEC50 is 7.82. Further, the pIC50 is 6.70 in test [1] and 7.96 in test [3]. Further, the Selectivity in test [2] was found to be 18. Also, the Efficacy in test [5] amounted to 76%.
In the case of `OC[C@H](NC1CCN(CCCc2c[nH]c3ccc(Cn4cncn4)cc23)CC1)c1ccccc1`, the pIC50 in test [6] is 7.64; in test [7], 5.89. The same molecule showed a pEC50 in test [4] of 7.49. Also, the Selectivity in test [2] was determined as 57. For the same molecule, in test [5], the Efficacy was 76%.
In the case of `CN(Cc1ccoc1)C1CCN(CCCc2c[nH]c3ccc(-n4cnnc4)cc23)CC1`, the values for the pIC50 in test [6] and in test [7] were 8.09 and 6.70, respectively. In test [4], this molecule showed a pEC50 of 8.05. The Selectivity in test [2] is 25. This molecule showed an Efficacy in test [5] of 87%.
The corresponding values for `C[C@H](O)[C@H](NC1CCN(CCCc2c[nH]c3ccc(-n4cnnc4)cc23)CC1)c1ccccc1` are 8.12, 6.82, 7.52, 20 and 81%.
As for `c1ccc2c(c1)CCC2NCC1CCN(CCCc2c[nH]c3ccc(-n4cnnc4)cc23)CC1` (stereo not given), the pIC50 was 8.96 in test [6] and 7.60 in test [7]. This molecule also showed a pEC50 in test [4] of 8.89. Also, the Selectivity in test [2] came out at 23. In test [5], this molecule came in with an Efficacy of 78%.
`OCCC(NC1CCN(CCCc2c[nH]c3ccc(-n4cnnc4)cc23)CC1)c1ccccc1` (stereo not given) had a pEC50 in test [4] of 8.29. For the same molecule, the pIC50 in test [1] is 6.82; in test [3] it was 8.26. Moreover, the Selectivity in test [2] amounted to 27. For the same molecule, in test [5], the Efficacy is 100%.
`CC(=O)Nc1ccc([C@H](C)NCC2CCN(CCCc3c[nH]c4ccc(-n5cnnc5)cc34)CC2)cc1`: the pIC50 in test [6] is 9.22; in test [7], 8.03. The molecule also gave a pEC50 in test [4] of 8.52. In addition, the Selectivity in test [2] was found to be 16. Moreover, in test [5], the Efficacy came to 99%.
The corresponding values for `c1ccc(CNC2CCN(CCCc3c[nH]c4ccc(-n5cnnc5)cc34)CC2)cc1` are 8.34, 6.92, 8.12, 26 and 76%.
The corresponding values for `c1ccc(C2CCCCN2C2CCN(CCCc3c[nH]c4ccc(-n5cnnc5)cc34)CC2)cc1` (stereo not given) are 8.72, 6.39, 8.33, 220 and 65%.
On the same counts, the results for `CC(=O)Nc1ccc(CNC2CCN(CCCc3c[nH]c4ccc(-n5cnnc5)cc34)CC2)cc1` are 8.52, 7.35, 8.30, 15 and 75%.
Turning to `CC#CCN(C)C1CCN(CCCc2c[nH]c3ccc(-n4cnnc4)cc23)CC1`, the pIC50 in test [1] was 7.09; in test [3], 8.01. Moreover, the Selectivity in test [2] was determined as 8.3.
In the case of `C[C@@H](O)[C@H](NC1CCN(CCCc2c[nH]c3ccc(-n4cnnc4)cc23)CC1)c1ccccc1`, the negative-log IC50 (pIC50) in test [6] was 9.05; in test [7], 7.32. In test [4], this molecule gave a pEC50 of 9.00. Further, the Selectivity in test [2] came to 53. The molecule further displayed an Efficacy in test [5] of 85%.
`COC[C@H](NC1CCN(CCCc2c[nH]c3ccc(-n4cnnc4)cc23)CC1)c1ccccc1` gave a pEC50 in test [4] of 9.05. For the same molecule, the pIC50 in test [1] was 6.68; in test [3], 8.52. Moreover, the Selectivity in test [2] came to 70. The Efficacy in test [5] was 93%.
For `COC[C@H](NC1CCN(CCCc2c[nH]c3ccc(Cn4cncn4)cc23)CC1)c1ccc(F)cc1`, the pIC50 in test [6] was 8.30; in test [7], 5.92. For the same molecule, in test [4], the negative-log EC50 (pEC50) is 8.05. Besides, in test [2], the Selectivity was 240. In test [5], this molecule returned an Efficacy of 89%.
On to `OC[C@H](NC1CCN(CCCc2c[nH]c3ccc(-n4ccnc4)cc23)CC1)c1ccccc1`, for which the pIC50 is 9.15 in test [6] and 7.00 in test [7]. Moreover, in test [4], the pEC50 was 9.10. Further, the Selectivity in test [2] came out at 140. Moreover, in test [5], the Efficacy is 74%.
On the same counts, the results for `CC(C)=CCN(C)C1CCN(CCCc2c[nH]c3ccc(-n4cnnc4)cc23)CC1` are 9.30, 7.39, 8.74, 82 and 115%.
On to `CS(=O)(=O)NC[C@H](NC1CCN(CCCc2c[nH]c3ccc(-n4cnnc4)cc23)CC1)c1ccccc1`, for which the negative-log IC50 (pIC50) in test [1] was 7.11; in test [3], 7.82. In addition, in test [2], the Selectivity turned out to be 5.2.
`c1ccc(CNCC2CCN(CCCc3c[nH]c4ccc(-n5cnnc5)cc34)CC2)cc1`: the pIC50 in test [6] was 8.80; in test [7], 7.55. In test [4], the pEC50 is 8.25. For the same molecule, in test [2], the Selectivity came out at 18. Besides, the Efficacy in test [5] was found to be 101%.

The record behind these values is ChEMBL document CHEMBL1132157 (J Med Chem, 1999).
